The test system of series [1] is Hepatitis C virus. Kind of series: Antiviral activity against Hepatitis C virus genotype 1b infected in human Huh-7.5.1 cells after 48 to 72 hrs by luciferase reporter assay. Type of series: functional, organism-based, Hepacivirus hominis.
Series [2] deals with Hepatitis C virus. In words: Antiviral activity against HCV JFH-1 infected in human Huh-7.5.1 cells after 48 to 72 hrs by luciferase reporter assay. In kind it is functional, organism-based, Hepacivirus hominis. Particulars: JFH-1, Huh-7.5.1.
A short description of series [3]: Cytotoxicity against human Huh7.5.1 cells by fluorescent cell viability assay. Type of series: cell-based, Huh-7.
In series [4] the test system is Human immunodeficiency virus 1. In words: Antiviral activity against HIV-1 LAI infected in human MT2 cells assessed as p24 antigen production after 4 days by ELISA. Type of series: functional, organism-based. The conditions noted are these: Human immunodeficiency virus 1, LAI, MT2, 96 h. An outline of the steps: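 MT-2 cells in RPMI 1640 with 10% FBS, 10 mM HEPES, penicillin/streptomycin, inoculated with HIV-1 LAI at MOI 0.001 TCID50/cell; threefold serial drug dilutions, three wells each.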

The subject of a further series is MT2. Kind of series: Cytotoxicity against human MT2 cells after 72 hrs by propidium iodide staining-based flow cytometry. In kind it is cell-based. The conditions noted are these: mt2, 72 h.
The nature of series [5]: Selectivity index, ratio of CC50 for human Huh7.5.1 cells to EC50 for HCV genotype1b in human Huh-7.5.1 cells. Type of series: functional, Huh-7.
The nature of series [6]: Selectivity index, ratio of CC50 for human Huh7.5.1 cells to EC50 for HCV JFH-1 in human Huh-7.5.1 cells. Type of series: functional, Huh-7.
Series [7] can be described thus: Selectivity index, ratio of CC50 for human MT2 cells to EC50 for HIV-1 LAI infected in human MT2 cells. Particulars: read-out: Ratio CC50/EC50. Type of series: toxicity, cell-based.
For the next series, the system named is Human alphaherpesvirus 1. Kind of series: Antiviral activity against Human herpesvirus 1 infected in human HFF cells after 3 days by Plaque reduction assay. Type of series: functional, organism-based. The conditions noted are these: Human alphaherpesvirus 1, HFF, 72 h.
The subject of a further series is Human betaherpesvirus 5. In words: Antiviral activity against Human cytomegalovirus infected in human HFF cells after 8 days by Plaque reduction assay. In kind it is functional, organism-based. The conditions noted are these: Human betaherpesvirus 5, HFF, 192 h.
A further series has as its system Vaccinia virus. In words: Antiviral activity against Vaccinia virus infected in human HFF cells after 3 days by Plaque reduction assay. Type of series: functional, organism-based. Particulars: Orthopoxvirus vaccinia, 72 h.
For a further series, the system named is Cowpox virus. Kind of series: Antiviral activity against Cowpox virus infected in human HFF cells after 3 days by Plaque reduction assay. Type of series: functional, organism-based. The conditions noted are these: 72 h.

Where only a bound is given, the exact number is not on record here.

For `CCCCCCCCCCCCCCCCCCOCCOP(=O)(O)CO[C@@H](COC)Cn1cnc2c(N)nc(N)nc21`, the EC50 with Hepatitis C virus [1] turned out to be 25.6 µM; with Hepatitis C virus [2], 25.8 µM; in [4] it was 0.04 µM. Also, the CC50 in series [3] (Huh7.5.1 cells) is > 150 µM; with MT2, 19.7 µM.
Turning to `CCCCCCCCCCCCCCCCOCCCOP(=O)(O)CO[C@H](COC)Cn1cnc2c(N)ncnc21`, the values for the EC50 (with Hepatitis C virus [1]; in the series with Hepatitis C virus [2]; in [4]) were 2.36 µM, 4.64 µM and 0.2 µM, respectively. The results for the CC50 (in series [3] (Huh7.5.1 cells); in the series with MT2) were > 150 µM and 32 µM, respectively.
`CCCCCCCCCCCCCCCCOCCCOP(=O)([O-])COC(COCC)Cn1cnc2c(=O)[nH]c(N)nc21.[Na+]` (racemic): the figures for the EC50 (with Hepatitis C virus [1]; with Hepatitis C virus [2]; in series [4]) were 25.5 µM, 13.2 µM and > 10 µM, respectively. Moreover, the CC50 in series [3] (Huh7.5.1 cells) was > 150 µM; in the series with MT2, 14.9 µM. For the same molecule, the “Ratio CC50/EC50” value in series [5] is on record as >5.88; in [6], >11.4.
Consider `CCCCCCCCCCCCCCCCOCCCOP(=O)(O)CO[C@H](COC)Cn1cnc2c(=O)[nH]c(N)nc21`, for which the EC50 with Hepatitis C virus [1] is 22 µM; with Hepatitis C virus [2], 24.8 µM; in [4] it was 2.03 µM. In addition, the CC50 in [3] (Huh7.5.1 cells) was > 150 µM; in the series with MT2 it was 29.3 µM.
Turning to `CCCCCCCCCCCCCCCCOCCCOP(=O)(O)COC(COCC)Cn1cnc2c(N)ncnc21` (racemic), the results for the EC50 (in the series on Hepatitis C virus [1]; in the series with Hepatitis C virus [2]; in series [4]) were 7.59 µM, 8.87 µM and > 10 µM, respectively. The results for the CC50 (in [3] (huh-7); in the series on MT2) were 99 µM and 23.6 µM, respectively.
Turning to `CCCCCCCCCCCCCCCCCCOCCOP(=O)([O-])CO[C@@H](COC)Cn1cnc2c(=O)[nH]c(N)nc21.[Na+]`, the EC50 with Hepatitis C virus [1] is 12.6 µM; in the series on Hepatitis C virus [2], 12.4 µM; in [4], < 1e-05 µM. The values for the CC50 (in series [3] (Huh7.5.1 cells); in the series with MT2) were > 150 µM and 44 µM, respectively. Besides, the “Ratio CC50/EC50” value was >11.9 in [5] and >12.1 in series [6]. Moreover, the selectivity ratio in series [7] is > 4.4e+06.
`CCCCCCCCCCCCCCCCCCOCCOP(=O)(O)CO[C@H](COC)Cn1cnc2c(N)nc(N)nc21`: the values for the EC50 (in the series with Hepatitis C virus [1]; with Hepatitis C virus [2]; in series [4]) were 20.1 µM, 21.4 µM and 0.23 µM, respectively. For the same molecule, the CC50 in series [3] (huh-7) came out at 99 µM; in the series with MT2, 18 µM.
Regarding `CCCCCCCCCCCCCCCCCCOCCOP(=O)(O)CO[C@H](COC)Cn1ccc(N)nc1=O`, the EC50 with Hepatitis C virus [1] was > 150 µM; in the series with Hepatitis C virus [2] it was > 150 µM; in series [4], 12.7 µM. Also, the cytotoxic concentration (CC50) in series [3] (Huh7.5.1 cells) was > 150 µM; in the series on MT2, 60.7 µM. In addition, the selectivity ratio in series [7] was determined as 4.8.
In the case of `CCCCCCCCCCCCCCCCOCCCOP(=O)(O)CO[C@H](COC)Cn1cnc2c(OC)nc(N)nc21`, the EC50 in the series with Hepatitis C virus [1] is 18.1 µM; in the series on Hepatitis C virus [2], 17.4 µM; in series [4] it was > 10 µM. Also, the figures for the CC50 (in series [3] (Huh7.5.1 cells); in the series on MT2) were > 150 µM and 34.3 µM, respectively.
On to `CCCCCCCCCCCCCCCCOCCCOP(=O)([O-])COC(COCC)Cn1cnc2c(N)nc(N)nc21.[Na+]` (racemic), for which the results for the EC50 (in the series on Hepatitis C virus [1]; with Hepatitis C virus [2]; in series [4]) were 18.2 µM, 19.5 µM and > 10 µM, respectively. The CC50 is > 150 µM in [3] (Huh7.5.1 cells) and 30.7 µM in the series with MT2. Moreover, the “Ratio CC50/EC50” value is >8.2 in series [5] and >7.69 in series [6].
For `CCCCCCCCCCCCCCCCOCCCOP(=O)(O)CO[C@H](COC)Cn1cnc2c(OC)ncnc21`, the EC50 in the series on Hepatitis C virus [1] is 8.9 µM; in the series with Hepatitis C virus [2], 12.5 µM; in [4], > 10 µM. The CC50 is > 150 µM in series [3] (Huh7.5.1 cells) and 22 µM in the series on MT2.
Consider `CCCCCCCCCCCCCCCCCCOCCOP(=O)(O)CO[C@@H](COC)Cn1cnc2c(N)ncnc21`, for which the EC50 in the series on Hepatitis C virus [1] turned out to be 4.65 µM; with Hepatitis C virus [2], 5.33 µM; in series [4], 4.8 µM. Moreover, the CC50 in [3] (Huh7.5.1 cells) is > 150 µM.
`CCCCCCCCCCCCCCCCCCOCCOP(=O)(O)CO[C@H](CO)Cn1cnc2c(N)ncnc21`: the EC50 is 1.55 µM in the series with Hepatitis C virus [1], 1.65 µM in the series on Hepatitis C virus [2], 0.0001 µM in series [4] and < 0.0001 µM in the series on Human alphaherpesvirus 1. Moreover, the values for the CC50 (in series [3] (huh-7); in the series on MT2) were 35.6 µM and 0.033 µM, respectively.
Regarding `CCCCCCCCCCCCCCCCOCCCOP(=O)(O)COC(COC(C)C)Cn1cnc2c(N)ncnc21` (racemic), the EC50 in the series with Hepatitis C virus [1] is 51.2 µM; in the series on Hepatitis C virus [2], 98.8 µM; in series [4], > 10 µM. The CC50 was 100 µM in [3] (huh-7) and 30.3 µM in the series on MT2.
On to `CCCCCCCCCCCCCCCCCCOCCOP(=O)([O-])CO[C@H](COC)Cn1cnc2c(=O)[nH]c(N)nc21.[Na+]`, for which the EC50 in the series with Hepatitis C virus [1] was 8.26 µM; in the series with Hepatitis C virus [2], 10.7 µM; in series [4] it was 0.2 µM. For the same molecule, the CC50 in series [3] (Huh7.5.1 cells) is > 150 µM; in the series with MT2 it was 25 µM. Also, the “Ratio CC50/EC50” value in series [5] is >18.2; in series [6] it was >14. In addition, the selectivity ratio in series [7] was 125.
As for `CCCCCCCCCCCCCCCCOCCCOP(=O)(O)CO[C@H](COC)Cn1cnc2c(N)nc(N)nc21`, the EC50 in the series on Hepatitis C virus [1] came out at 21.3 µM; in the series with Hepatitis C virus [2] it was 23.6 µM; in [4], 4.6 µM. Besides, the CC50 turned out to be 91.5 µM in [3] (huh-7) and 22.7 µM in the series on MT2.
As to `CCCCCCCCCCCCCCCCCCOCCOP(=O)(O)CO[C@H](COC)Cn1cnc2c(N)ncnc21`, the EC50 in the series with Hepatitis C virus [1] came to 1.43 µM; in the series on Hepatitis C virus [2], 2.38 µM; in series [4], 0.03 µM; in the series on Human alphaherpesvirus 1, 45.7 µM; in the series with Human betaherpesvirus 5, 1.55 µM; with Vaccinia virus it was 18.3 µM. Also, the EC50 in the series with Cowpox virus was > 20 µM. For the same molecule, the CC50 in series [3] (Huh7.5.1 cells) was > 150 µM.

Values taken from ChEMBL document CHEMBL1811825, “Synthesis and antiviral evaluation of 9-(S)-[3-alkoxy-2-(phosphonomethoxy)propyl]nucleoside alkoxyalkyl esters: inhibitors of hepatitis C virus and HIV-1 replication” (Bioorg Med Chem, 2011).
